From ChEMBL document CHEMBL4732053, “Design, synthesis and structure-activity relationship study of novel urea compounds as FGFR1 inhibitors to treat metastatic triple-negative breast cancer” (Eur J Med Chem, 2021)

Tests used:
MDA-MB-231 = assay: Cytotoxicity against human MDA-MB-231 cells assessed as reduction in cell viability incubated for 48 hrs by MTT assay; assay type: functional, cell-based; settings: MDA-MB-231, 48 h
In short: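 MTT assay in MDA-MB-231 cells grown in DMEM with 10% heat-inactivated FBS at 37 °C and 5% CO2. Cells were seeded at 8000 per well, left 24 h, then exposed for 48 h to 0–25 μM in DMEM with 2% FBS (final DMSO 0.1%). MTT (0.5 mg/mL) was added for 2 h, formazan was dissolved in DMSO and read at 570 nm. Runs were in triplicate and IC50 was derived from the curves.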

D(1A) dopamine receptor = D(1A) dopamine receptor (Homo sapiens, UniProt P21728); assay: Binding affinity to dopamine D1 receptor (unknown origin) at 10 uM
In short: (§1)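 Primary radioligand-binding screen by the NIMH Psychoactive Drug Screening Program. Each compound was tested at a final concentration of 10 μM in triplicate or quadruplicate, and % inhibition was recorded. Data are mean ± SEM of four independent experiments. Compounds reaching at least 50% antagonist activity went on to secondary dose-response assays.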

D(2) dopamine receptor = D(2) dopamine receptor (Homo sapiens, UniProt P14416); assay: Binding affinity to dopamine D2 receptor (unknown origin) at 10 uM; in short: as §1
D(3) dopamine receptor = D(3) dopamine receptor (Homo sapiens, UniProt P35462); assay: Binding affinity to dopamine D3 receptor (unknown origin) at 10 uM; assay type: ADME; in short: as §1
D(4) dopamine receptor = target: T1, D(4) dopamine receptor (Homo sapiens, UniProt P21917); assay: Binding affinity to dopamine D4 receptor (unknown origin) at 10 uM; in short: as §1
T1 sequence (P21917 whole entry): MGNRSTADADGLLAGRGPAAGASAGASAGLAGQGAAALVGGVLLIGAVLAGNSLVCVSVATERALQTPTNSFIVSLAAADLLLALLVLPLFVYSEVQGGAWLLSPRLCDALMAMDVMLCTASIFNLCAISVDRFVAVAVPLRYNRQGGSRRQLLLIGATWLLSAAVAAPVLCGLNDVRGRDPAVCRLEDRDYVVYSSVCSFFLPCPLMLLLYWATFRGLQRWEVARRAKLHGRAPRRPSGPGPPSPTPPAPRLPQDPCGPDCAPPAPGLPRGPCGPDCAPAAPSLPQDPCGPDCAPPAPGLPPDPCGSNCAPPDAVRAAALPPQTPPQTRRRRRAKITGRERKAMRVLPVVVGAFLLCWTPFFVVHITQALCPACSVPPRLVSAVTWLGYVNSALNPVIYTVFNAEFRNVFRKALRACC

D(1B) dopamine receptor = D(1B) dopamine receptor (Homo sapiens, UniProt P21918); assay: Binding affinity to dopamine D5 receptor (unknown origin) at 10 uM; in short: as §1
[1] = target: Sodium-dependent dopamine transporter (Homo sapiens, UniProt Q01959); assay: Inhibition of DAT (unknown origin)
Histamine H1 receptor = Histamine H1 receptor (Homo sapiens, UniProt P35367); assay: Inhibition of H1R (unknown origin)
[2] = target: DAT (sodium-dependent dopamine transporter) (Homo sapiens, UniProt Q01959); assay: Inhibition of DAT (unknown origin) at 10 uM relative to control; in short: as §1
[3] = Drug uptake in C57 mouse brain at 10 mg/kg, ip measured after 1 hrs by LC-MS/MS analysis; assay type: ADME, organism-based; settings: in vivo
In short: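 Eight-week-old male and female C57 mice (~20 g) received a single 10 mg/kg i.p. dose in ethanol 2.5%, DMSO 2.5%, Tween 80 5%, PEG 400 25% and PBS 65%. Brains were taken after cardiac perfusion at 0–48 h. Tissue was homogenized in PBS (1:3 w/v), extracted with acetonitrile containing internal standard, and quantified by LC-MS/MS against matrix-matched calibration curves. n = 2–4.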

D(1B) dopamine receptor, sequence (P21918 whole entry): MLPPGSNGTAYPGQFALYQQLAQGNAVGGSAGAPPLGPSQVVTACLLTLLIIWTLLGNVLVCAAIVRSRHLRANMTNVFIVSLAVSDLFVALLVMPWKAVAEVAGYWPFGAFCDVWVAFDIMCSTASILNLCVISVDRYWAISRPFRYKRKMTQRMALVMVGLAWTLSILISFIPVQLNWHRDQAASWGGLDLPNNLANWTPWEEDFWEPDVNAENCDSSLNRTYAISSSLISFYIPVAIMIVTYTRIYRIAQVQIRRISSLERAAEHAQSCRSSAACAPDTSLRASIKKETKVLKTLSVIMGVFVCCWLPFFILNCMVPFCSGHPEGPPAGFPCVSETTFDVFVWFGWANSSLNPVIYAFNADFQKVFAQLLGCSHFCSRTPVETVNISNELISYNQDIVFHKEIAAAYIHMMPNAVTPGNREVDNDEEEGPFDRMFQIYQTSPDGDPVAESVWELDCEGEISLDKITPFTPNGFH
DAT (sodium-dependent dopamine transporter), sequence (Q01959 whole entry): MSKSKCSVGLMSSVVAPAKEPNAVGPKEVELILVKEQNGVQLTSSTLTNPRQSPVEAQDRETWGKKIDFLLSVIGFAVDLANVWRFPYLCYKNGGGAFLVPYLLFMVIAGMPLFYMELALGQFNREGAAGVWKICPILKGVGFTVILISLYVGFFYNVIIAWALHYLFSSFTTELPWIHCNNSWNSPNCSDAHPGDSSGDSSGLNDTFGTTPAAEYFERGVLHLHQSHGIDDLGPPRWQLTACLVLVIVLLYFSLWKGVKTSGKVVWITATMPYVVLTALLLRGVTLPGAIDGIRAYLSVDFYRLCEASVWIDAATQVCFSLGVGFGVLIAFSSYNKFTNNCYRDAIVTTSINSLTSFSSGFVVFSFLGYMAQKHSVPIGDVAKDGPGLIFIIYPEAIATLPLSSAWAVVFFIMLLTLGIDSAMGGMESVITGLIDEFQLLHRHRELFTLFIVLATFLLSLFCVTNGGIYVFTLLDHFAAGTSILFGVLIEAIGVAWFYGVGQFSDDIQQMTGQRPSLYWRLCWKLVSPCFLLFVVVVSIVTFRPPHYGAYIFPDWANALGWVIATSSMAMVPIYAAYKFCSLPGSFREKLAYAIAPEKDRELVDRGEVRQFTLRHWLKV
Sodium-dependent dopamine transporter, sequence (Q01959 whole entry): as above
D(1A) dopamine receptor, sequence (P21728 whole entry): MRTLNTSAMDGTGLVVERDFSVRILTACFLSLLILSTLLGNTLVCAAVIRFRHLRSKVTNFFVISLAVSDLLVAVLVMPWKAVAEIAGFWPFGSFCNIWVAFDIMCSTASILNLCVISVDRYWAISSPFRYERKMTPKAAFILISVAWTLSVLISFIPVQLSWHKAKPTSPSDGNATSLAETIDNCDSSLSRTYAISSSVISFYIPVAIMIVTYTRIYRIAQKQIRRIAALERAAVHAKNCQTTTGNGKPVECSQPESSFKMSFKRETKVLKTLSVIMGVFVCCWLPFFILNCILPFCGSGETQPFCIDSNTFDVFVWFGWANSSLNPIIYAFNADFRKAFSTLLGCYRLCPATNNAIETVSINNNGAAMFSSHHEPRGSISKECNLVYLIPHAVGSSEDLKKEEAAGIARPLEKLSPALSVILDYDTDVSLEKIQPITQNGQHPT
D(3) dopamine receptor, sequence (P35462 whole entry): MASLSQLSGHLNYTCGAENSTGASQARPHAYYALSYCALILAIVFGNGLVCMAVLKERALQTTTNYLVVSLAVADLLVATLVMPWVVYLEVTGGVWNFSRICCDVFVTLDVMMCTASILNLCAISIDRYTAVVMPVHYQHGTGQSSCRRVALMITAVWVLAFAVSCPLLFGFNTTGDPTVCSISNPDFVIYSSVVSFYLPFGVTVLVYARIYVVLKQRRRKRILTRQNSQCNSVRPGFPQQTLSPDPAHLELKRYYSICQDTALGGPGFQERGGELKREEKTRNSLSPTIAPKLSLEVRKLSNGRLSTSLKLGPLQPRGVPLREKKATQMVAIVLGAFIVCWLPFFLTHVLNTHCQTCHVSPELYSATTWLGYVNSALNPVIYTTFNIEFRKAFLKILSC
D(2) dopamine receptor, sequence (P14416 whole entry): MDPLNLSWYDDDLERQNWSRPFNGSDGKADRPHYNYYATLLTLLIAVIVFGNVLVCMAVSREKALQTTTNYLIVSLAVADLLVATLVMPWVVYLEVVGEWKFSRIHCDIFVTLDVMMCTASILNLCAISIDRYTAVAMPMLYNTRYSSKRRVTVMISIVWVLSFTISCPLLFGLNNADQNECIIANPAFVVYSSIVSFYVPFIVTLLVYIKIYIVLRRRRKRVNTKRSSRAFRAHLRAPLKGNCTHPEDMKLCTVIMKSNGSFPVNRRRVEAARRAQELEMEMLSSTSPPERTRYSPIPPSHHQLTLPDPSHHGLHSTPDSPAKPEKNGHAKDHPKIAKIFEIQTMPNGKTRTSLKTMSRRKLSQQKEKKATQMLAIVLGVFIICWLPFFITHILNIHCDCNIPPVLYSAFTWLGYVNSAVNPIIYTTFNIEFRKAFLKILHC
Histamine H1 receptor, sequence (P35367 whole entry): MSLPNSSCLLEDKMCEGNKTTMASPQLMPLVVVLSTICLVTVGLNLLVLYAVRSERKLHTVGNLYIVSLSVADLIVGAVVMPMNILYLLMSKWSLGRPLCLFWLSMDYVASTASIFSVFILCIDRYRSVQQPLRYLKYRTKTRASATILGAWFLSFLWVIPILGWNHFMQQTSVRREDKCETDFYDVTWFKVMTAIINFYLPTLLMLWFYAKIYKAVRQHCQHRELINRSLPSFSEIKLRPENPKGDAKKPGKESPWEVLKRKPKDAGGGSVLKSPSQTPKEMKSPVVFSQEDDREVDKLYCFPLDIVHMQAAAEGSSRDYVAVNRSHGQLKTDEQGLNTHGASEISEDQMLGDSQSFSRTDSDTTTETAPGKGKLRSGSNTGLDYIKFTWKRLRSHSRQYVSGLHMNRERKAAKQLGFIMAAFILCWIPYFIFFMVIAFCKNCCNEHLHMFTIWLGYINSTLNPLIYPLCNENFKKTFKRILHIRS

Activity (D(1A) dopamine receptor): Not Active
Activity (D(2) dopamine receptor): Not Active
Activity (D(3) dopamine receptor): Not Active
Activity (D(4) dopamine receptor): Not Active
Activity (D(1B) dopamine receptor): Not Active
Ki [1]: 0.015 µM
inhibition (INH) (Histamine H1 receptor): Active
inhibition at 10 µM [2]: 82%
Drug uptake [3]: Active
Structure (SMILES): O=C(NCCCCC(c1ccc(F)cc1)c1ccc(F)cc1)Nc1ccc(Cl)cc1
IC50 (MDA-MB-231): 7.68 µM
